The source made the active and inactive calls.
Experiments:
Mus musculus [1] = species: Mus musculus; experiment: Anticonvulsant activity expressed as toxic dose in rotarod test (0.5 hr) in mice;NA means inactive.; assay type: ADME, organism-based; settings: in vivo
Outline: (§1)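 Mice, rotorod test of acute neurotoxicity at 0.5 h. Doses 30, 100, 300 and 600 mg/kg, four animals per dose, with positives assessed by four more observations. Median neurotoxic dose (TD50) was estimated graphically from combined ADD and in-house screening. Where confirmed by further ADD testing, 95% confidence limits were calculated by Litchfield-Wilcoxon.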

Mus musculus [2] = experiment: Anticonvulsant activity in mice using sc Met seizure test.; assay type: functional
Outline: (§2)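 Mice were dosed at 30, 100, 300 and 600 mg/kg, four per dose, and tested at 30 min and 4 h. Pentylenetetrazol was then given subcutaneously at its CD99. Protection means absence of even a threshold seizure (one clonic spasm of 5 s). ED50 was estimated graphically, some at peak-effect time or 4 h. Litchfield-Wilcoxon 95% limits apply where confirmed.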

Mus musculus [3] = species: Mus musculus; experiment: Anticonvulsant activity in mice using MES seizure test.; assay type: functional
Outline: (§3)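 Mice were injected at 30, 100, 300 and 600 mg/kg, four per dose, and tested at 30 min and 4 h. Protection means abolition of the hindlimb tonic extensor component of the maximal electroshock seizure (60 Hz alternating current, 50 mA, 0.2 s, corneal electrodes). ED50 was estimated graphically. Confirmed values carry Litchfield-Wilcoxon 95% confidence limits.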

Mus musculus [4] = species: Mus musculus; experiment: Anticonvulsant activity in mice using MES seizure test;NA means inactive.; assay type: functional, organism-based; outline: as §3
[5] = Anticonvulsant activity expressed as toxic dose in rotarod test (0.5 hr) in mice; assay type: toxicity, organism-based; settings: mouse, in vivo
Outline: (§4)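 Acute neurotoxicity in mice by rotorod test after injection at 30, 100, 300 and 600 mg/kg, read at 30 min and 4 h, four animals per dose. TD50 is the median neurotoxic dose, estimated graphically; where confidence limits are given they are 95% limits by the Litchfield-Wilcoxon method from additional ADD testing.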

Mus musculus [6] = experiment: Anticonvulsant activity in mice using MES seizure test;Compound is neurotoxic at 30 mg/kg dose.; assay type: functional, organism-based; design: dose 30 mg/kg
Mus musculus [7] = experiment: Anticonvulsant activity in mice using sc Met seizure test;Compound is neurotoxic at 5 mg/kg.; assay type: functional, organism-based; design: dose 5 mg/kg
Mus musculus [8] = experiment: Anticonvulsant activity in mice using sc Met seizure test;Activity determined at time of peak effect (0.5 hr) and value ranges from(12-20).; assay type: functional
Outline: (§5)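 Subcutaneous pentylenetetrazol at the CD99 convulsant dose was given to mice pretreated at 30–600 mg/kg, four per dose, with tests at 30 min and 4 h. Protection is the absence of even a threshold seizure (one clonic spasm episode of 5 s). ED50 is estimated graphically or determined at the time of peak effect; 95% limits are by Litchfield-Wilcoxon.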

[9] = Anticonvulsant activity expressed as toxic dose in rotarod test (0.5 hr) in mice;Value ranges from(36-43).; assay type: ADME, organism-based; settings: mouse, in vivo; outline: as §4
Mus musculus [10] = species: Mus musculus; experiment: Anticonvulsant activity in mice using MES seizure test;Activity determined at time of peak effect (0.5 hr) and value ranges from(48-55); assay type: functional
Mus musculus [11] = experiment: Anticonvulsant activity expressed as toxic dose in rotarod test (0.5 hr) in mice;4 out of 4 mice died at 600 mg/kg; wild running and tonic extension convulsion at 300 mg/kg;NA means inactive.; assay type: ADME, organism-based; settings: in vivo; outline: as §1
Mus musculus [12] = experiment: Anticonvulsant activity in mice using sc Met seizure test;NA means inactive.; assay type: functional, organism-based; outline: as §2
[13] = Anticonvulsant activity expressed as toxic dose in rotarod test (0.5 hr) in mice;Activity determined at the time of peak effect (0.5 hr) and value ranges from (126-147).; assay type: ADME, organism-based; settings: mouse, in vivo; outline: as §4
Mus musculus [14] = experiment: Anticonvulsant activity in mice using MES seizure test;Compound is neurotoxic at 300 mg/kg dose.; assay type: functional, organism-based; design: dose 300 mg/kg
Mus musculus [15] = experiment: Anticonvulsant activity in mice using sc Met seizure test;Activity determined at the time of peak effect (1hr) and value ranges from (26-62).; assay type: functional; outline: as §5
Mus musculus [16] = experiment: Anticonvulsant activity in mice using sc Met seizure test;Activity is determined at 4h.; assay type: functional; outline: as §5
[17] = Anticonvulsant activity expressed as toxic dose in rotarod test (0.5 hr) in mice;Activity determined at time of peak effect (0.5 hr) and value ranges from(47-65).; assay type: ADME, organism-based; settings: mouse, in vivo; outline: as §1
Mus musculus [18] = species: Mus musculus; experiment: Anticonvulsant activity in mice using MES seizure test;Activity determined at time of peak effect (0.5 hr) and value ranges from (48-56).; assay type: functional; outline: as §3
Mus musculus [19] = experiment: Anticonvulsant activity in mice using sc Met seizure test;Activity determined at 4h.; assay type: functional; outline: as §5
[20] = Anticonvulsant activity expressed as toxic dose in rotarod test (0.5 hr) in mice;Activity determined at time of peak effect (0.5 hr); assay type: ADME, organism-based; settings: mouse, in vivo; outline: as §4
Mus musculus [21] = experiment: Anticonvulsant activity in mice using MES seizure test;Compound is neurotoxic at 100 mg/kg.; assay type: functional, organism-based; design: dose 100 mg/kg
Mus musculus [22] = species: Mus musculus; experiment: Anticonvulsant activity in mice using MES seizure test; determined at time of peak effect (0.5 hr); assay type: functional; outline: as §3

COC(=O)c1c(C)c(C)cc2c(=O)n(-c3ccc(F)cc3)c(C)nc12
TD50 (Mus musculus [1]): Not Active | ED50 (Mus musculus [2]): 440 mg/kg | ED50 (Mus musculus [3]): 600 mg/kg

Cc1cc2c(=O)n(-c3ccc(F)cc3)c(C)nc2c(C(=O)O)c1C
TD50 (Mus musculus [1]): Not Active | ED50 (Mus musculus [4]): inactive | ED50 (Mus musculus [2]): 440 mg/kg

COC(=O)c1c(C)c(C)cc2c(=O)n(-c3cccc(F)c3)c(C)nc12
TD50 at 0.5 h [5]: 540 mg/kg | ED50 (Mus musculus [4]): inactive | ED50 (Mus musculus [2]): 430 mg/kg

Cc1nc2cccnc2c(=O)n1-c1ccc(Cl)cc1Cl
ED50 (Mus musculus [6]): inactive | ED50 (Mus musculus [7]): inactive

Cc1ccccc1-n1c(C)nc2cccnc2c1=O
ED50 (Mus musculus [8]): 16.5 mg/kg | TD50 at 0.5 h [9]: 40 mg/kg | ED50 (Mus musculus [10]): 52 mg/kg

COC(=O)c1c(C)c(C)cc2c(=O)n(-c3ccccc3C)c(C)nc12
TD50 (Mus musculus [1]): Not Active | ED50 (Mus musculus [4]): inactive | ED50 (Mus musculus [2]): 600 mg/kg

Cc1cc2c(=O)n(-c3ccccn3)c(C)nc2c(C(=O)O)c1C
TD50 (Mus musculus [11]): Not Active | ED50 (Mus musculus [4]): inactive | ED50 (Mus musculus [12]): inactive

Cc1ccccc1-n1c(C)nc2ncccc2c1=O
TD50 at 0.5 h [13]: 137 mg/kg | ED50 (Mus musculus [14]): inactive | ED50 (Mus musculus [15]): 40 mg/kg

Cc1nc2cccnc2c(=O)n1-c1ccc(C(F)(F)F)cc1
TD50 at 0.5 h [5]: 170 mg/kg | ED50 (Mus musculus [16]): 90 mg/kg | ED50 (Mus musculus [14]): inactive

Cc1ccccc1-n1c(C)nc2ccccc2c1=O [METHAQUALONE]
TD50 at 0.5 h [17]: 55 mg/kg | ED50 (Mus musculus [18]): 52 mg/kg

Cc1nc2cccnc2c(=O)n1-c1cccc(C(F)(F)F)c1
TD50 at 0.5 h [5]: 50 mg/kg | ED50 (Mus musculus [4]): inactive | ED50 (Mus musculus [12]): inactive

COC(=O)c1c(C)c(C)cc2c(=O)n(-c3ccccc3F)c(C)nc12
TD50 at 0.5 h [5]: 280 mg/kg | ED50 (Mus musculus [4]): inactive | ED50 (Mus musculus [12]): inactive

Cc1nc2cccnc2c(=O)n1-c1ccccc1C(F)(F)F
ED50 (Mus musculus [19]): 100 mg/kg | TD50 at 0.5 h [20]: 100 mg/kg | ED50 (Mus musculus [21]): inactive

COC(=O)c1c(C)c(C)cc2c(=O)n(-c3ccccn3)c(C)nc12
TD50 (Mus musculus [1]): Not Active | ED50 (Mus musculus [12]): inactive | ED50 (Mus musculus [22]): 52 mg/kg
